The RNAGym collection of RNA variant scans (doi:10.1126/science.aae0568)
Fewer inactive variants are shown than the library holds.

B1: tRNA (parent)
chain: GUUCCGUUGGCGUAAUGGUAACGCGUCUCCCUCCUAAGGAGAAGACUGCGGGUUCGAGUCCCGUACGGAACG

Variants of: B1
Experiment: yeast fitness relative to wild type (ratio to wild type); higher = fitter; tRNA-Arg(CCU), competitive growth, 37 C, YPD
Method in brief: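 The tRNA-Arg(CCU) gene variants were made by chemical synthesis with a 3% per-site mutation rate at 69 sites and inserted at the native genomic locus of Saccharomyces cerevisiae. After pooling, the strains were competed in YPD at 37°C for 24 hours in six parallel replicates. Gene amplicons from the start population and each end population were read by 100-nucleotide paired-end sequencing, and Darwinian fitness relative to wild type was taken from genotype frequency changes. Genotypes needed ≥ 100 starting reads, and estimates < 0.5 were set to 0.5.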

Variant	yeast fitness
GUUCCGUUGGCGUACUGGUCACGCGUCUCCCUCCUAAGCAGAAGACUGCGGGUUCGAGUCCCGUACGGCACG [A15C A20C G39C A69C]	≤ 0.5
GUUCCGUUGGCGUACUGGUGUCGCGUCUCCCUCCUAAGGAGAAGACUGCGGGUUCGAGUCCCGUAGGGAACG [A15C A20G A21U C66G]	≤ 0.5
GUUCCGUUGGCGUACUGGUGACGCGUCUCCCUCCUAAGGAGAAGACUGCGGGUUCGAGUCCCGUGCGGAACG [A15C A20G A65G]	≤ 0.5
GUUCCGUUGGCGUACUGGUGACGCGUCUCCCUCCUAAGGAGAAGACUGCGGGUUCGAGUCCCGUACGGACCG [A15C A20G A70C]	0.6
GUUCCGUUGGCGUACUGGUUACGCGUCUCCGUCCUAAGGAGAAGACUGCGGGUUCGAGUCCAGUACGGAACG [A15C A20U C31G C62A]	≤ 0.5
GUUCCGUUGGCGUACUGGUAGUGCGUCUCCCUCCUAAGGAGAAGACUGUGGGCUCGAGUCCCGUACGGAACG [A15C A21G C22U C49U U53C]	≤ 0.5
GUUCCGUUGGCGUACUGGUAUCGCGUCUCCCUCCUAAGGAGAAGACUGCGGGUUCGAGUCCUGUACGGAACG [A15C A21U C62U]	0.53
GUUCCGUUGGCGUACUGGUAUCGCGUCUCCCUCCUAAGAAGAAGACUGCGGGUUCGAGUCCCGUACGGAACG [A15C A21U G39A]	≤ 0.5
GUUCCGUUGGCGUACUGGUAACGCGUCUCCCUCCUGAGGAGAAGACCGCGGGUUAGAGUCCCGUACGGAACG [A15C A36G U47C C55A]	≤ 0.5
GUUCCGUUGGCGUACUGGUAACGCGUCUCCCUCCUUAGGAGAAGACUGCGGGUUCGAGUCCCGUACGGAACG [A15C A36U]	0.633
GUUCCGUUGGCGUACUGGUAACGCGUCUCCCUCCUUAGGAGGAGACUGCGGGUUCGAGCACCGUACGGAACG [A15C A36U A42G U59C C60A]	≤ 0.5
GUUCCGUUGGCGUACUGGUAACGCGUCUCCCUCCUUAGGAGAAGACUGCGGGUUCGAGUCCCGUCCGGAACG [A15C A36U A65C]	0.54
GUUCCGUUGGCGUACUGGUAACGCGUCUCCCUCCUUAGGAGAAGACUGCGGGUUCGAGUCCCGUACGGUACG [A15C A36U A69U]	0.509
GUUCCGUUGGCGUACUGGUAACGCGUCUCCCUCCUUAGGAGAAGAGUGCGGGUUCAAGUACGGUAAGGAACG [A15C A36U C46G G56A C60A C62G C66A]	≤ 0.5
GUUCCGUUGGCGUACUGGUAACGCGUCUCCCUCCUUAGAAGAAGACUGCGGGUUCGAGUCCCGUACGGAACG [A15C A36U G39A]	≤ 0.5
GUUCCGUUGGCGUACUGGUAACGCGUCUCCCUCCUAAGGUGAAGACUGCGGGUUCGAGUCCCGUACGGAACG [A15C A40U]	0.833
GUUCCGUUGGCGUACUGGUAACGCGUCUCCCUCCUAAGGAGAGGAAUGCGGGUUCGAGUCCCGUACGAAACG [A15C A43G C46A G68A]	≤ 0.5
GUUCCGUUGGCGUACUGGUAACGCGUCUCCCUCCUAAGGAGAUGACUGCGGGUUCGAGUCCCGUACAGAACG [A15C A43U G67A]	0.535
GUUCCGUUGGCGUACUGGUAACGCGUCUCCCUCCUAAGGAGAAGACUGCGGGUUCGCGUCCCGUACGGAACG [A15C A57C]	≤ 0.5

Variant	yeast fitness
GUUCCGUUGGCGUACUGGUAACGCGUCUCCCUCCUAAGGAGAAGACUGCGGGUUCGAGUCCCGUACGGACCG [A15C A70C]	0.751
GUUCCGUUGGCGUACUGGUAAAGCGUCUCCCUCCUAAGGAGAAGACUGCGGGUUCGAGUCCCGUACGGAACG [A15C C22A]	0.697
GUUCCGUUGGCGUACUGGUAAAGCGUCUCCAUCCUAACGAGAAGACUGCGGGUUCGACUCCCGUACGGAACG [A15C C22A C31A G38C G58C]	0.542
GUUCCGUUGGCGUACUGGUAAAGCCUCACCCUCCUUAGGAGAAGACUGCGGGUUCGCGUCCCGUCCGCAACG [A15C C22A G25C U28A A36U A57C A65C G68C]	0.568
GUUCCGUUGGCGUACUGGUAAGGCGUCUCCCUCCUAAGGAGACGACUGCGGCUUCGAGUCCCGUACGGAACG [A15C C22G A43C G52C]	≤ 0.5
GUUCCGUUGGCGUACUGGUAACGAGUCUCCCUCCUAAGGAGAAGACUGCGGGCUCGAGUCCCGUACGGAACG [A15C C24A U53C]	≤ 0.5
GUUCCGUUGGCGUACUGGUAACGUGUCUCCCUCCUAAGGAGAAGACUGCGGGUUCGAGUCCCGUAUGGAACG [A15C C24U C66U]	≤ 0.5
GUUCCGUUGGCGUACUGGUAACGCGUAUCCCUCCUAAGGAGAAGACUGCGGGUUCGAGUCCCGUACGGAACG [A15C C27A]	0.554
GUUCCGUUGGCGUACUGGUAACGCGUUUCUCGCCAACGGAGAAGACUGCGGGUUCGUGUCCCGUACGGAACG [A15C C27U C30U U32G U35A A37C A57U]	≤ 0.5
GUUCCGUUGGCGUACUGGUAACGCGUUUCCCUCCUAAGGAGAAGACUGCGGGUUCGAGUCCUGUACGGAACG [A15C C27U C62U]	≤ 0.5
GUUCCGUUGGCGUACUGGUAACGCGUUUCCCUCCUAAGGAGAAGACUGCGGGUUCGAGUCCCAUACGGAACG [A15C C27U G63A]	≤ 0.5
GUUCCGUUGGCGUACUGGUAACGCGUUACCCUCCUAAGGUGAAGACUGCGGGUUCGAGUCCCGUACGGAACG [A15C C27U U28A A40U]	≤ 0.5
GUUCCGUUGGCGUACUGGUAACGCGUCUGGCUCCUAAGGAGAAGACCGCGGGUUCGAGUCCCGUACGGAACG [A15C C29G C30G U47C]	≤ 0.5
GUUCCGUUGGCGUACUGGUAACGCGUCUUCUUCCUAAGGAGAAGACUGCGGGUUCGAGUCCCGUACCGAACG [A15C C29U C31U G67C]	0.591
GUUCCGUUGGCGUACUGGUAACGCGUCUUCCUCCUAAGCAGUAGACUCCUCGUUCGAGUCCCGUUCGGAACG [A15C C29U G39C A42U G48C G50U G51C A65U]	≤ 0.5
GUUCCGUUGGCGUACUGGUAACGCGUCUUCCUCCUAAGCAGUAGACUGCUCGUUCGAGUCCCAUUCGGAACG [A15C C29U G39C A42U G50U G51C G63A A65U]	≤ 0.5
GUUCCGUUGGCGUACUGGUAACGCGUCUUCCUCCUAAGGAGAAGACUGCGGGUUCGAGUCCCGUACGCAACG [A15C C29U G68C]	≤ 0.5
GUUCCGUUGGCGUACUGGUAACGCGUCUCACUCCUAAGGAGAAGACUGCGGGUUCGAGUCCCGUACGGAACG [A15C C30A]	0.666
